This is an account of results in ChEMBL document CHEMBL1150419, “Structure-activity relationships of a peptide inhibitor of the human FcRn:human IgG interaction” (Bioorg Med Chem, 2008).

Square brackets hold non-standard residues; d marks the D form. Peptide text beside a SMILES is read from it. Dap = NC[C@H](N)C(=O)O Some results are limits rather than exact numbers.

The term Kd denotes a measure of binding affinity in units of concentration. Higher therefore signals a looser complex. In general, IC50 refers to the concentration that inhibits the measured activity by half. A high value points to a need for much substance.

The target in one experiment is T1, IgG receptor FcRn large subunit p51 (Homo sapiens, UniProt P55899). The experiment in a line: Binding affinity to human FcRn at pH 6 by surface plasmon resonance assay. In short, it runs like this: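 Soluble human FcRn coupled to the dextran surface of a CM5 chip; peptide dilutions flowed over the chip. The equilibrium response at each dilution was plotted against concentration and fitted to a steady-state affinity model to give Kd.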
T1 sequence (P55899 whole entry): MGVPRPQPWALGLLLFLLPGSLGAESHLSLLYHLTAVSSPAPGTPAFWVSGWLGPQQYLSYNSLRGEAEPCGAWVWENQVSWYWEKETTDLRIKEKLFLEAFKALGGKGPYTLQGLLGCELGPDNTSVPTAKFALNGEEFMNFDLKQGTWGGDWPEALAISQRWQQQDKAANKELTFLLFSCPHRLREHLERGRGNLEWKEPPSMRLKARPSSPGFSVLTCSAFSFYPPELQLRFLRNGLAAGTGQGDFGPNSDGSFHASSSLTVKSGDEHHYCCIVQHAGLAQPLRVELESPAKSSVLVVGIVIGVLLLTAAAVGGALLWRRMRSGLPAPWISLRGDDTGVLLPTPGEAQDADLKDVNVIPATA
A general note: Surface plasmon resonance follows binding to a sensor surface in real time, without labels.
As to `CC(C)C[C@H](NC(=O)CNC(=O)CNC(=O)[C@H](Cc1ccccc1)NC(=O)[C@H](Cc1cnc[nH]1)NC(=O)CNC(=O)[C@@H](NC(=O)[C@H](NC(=O)[C@H](Cc1ccccc1)NC(=O)[C@H](CCCNC(=N)N)NC(=O)[C@@H](N)CCC(N)=O)C(C)(C)S)[C@@H](C)O)C(=O)N[C@H](Cc1ccc(O)cc1)C(=O)N1CCC[C@H]1C(=O)N[C@H](CS)C(=O)N[C@@H](CC(N)=O)C(=O)NCC(=O)N1CCC[C@H]1C(=O)O`, the Kd was above 250 µM. On the same count and under the same terms, as for `CC(C)C[C@@H](NC(=O)CNC(=O)CNC(=O)[C@@H](Cc1ccccc1)NC(=O)[C@H](Cc1cnc[nH]1)NC(=O)CNC(=O)[C@@H](NC(=O)[C@H](NC(=O)[C@H](Cc1ccccc1)NC(=O)[C@H](CCCNC(=N)N)NC(=O)[C@@H](N)CCC(N)=O)C(C)(C)S)[C@@H](C)O)C(=O)N[C@@H](Cc1ccc(O)cc1)C(=O)N1CCC[C@H]1C(=O)N[C@H](CS)C(=O)N[C@@H](CC(N)=O)C(=O)NCC(=O)N1CCC[C@H]1C(=O)O`, the figure is above 250 µM; as for `CC(C)C[C@H](NC(=O)CNC(=O)CNC(=O)[C@H](Cc1ccccc1)NC(=O)[C@H](Cc1cnc[nH]1)NC(=O)CNC(=O)[C@@H](NC(=O)[C@H](CCS)NC(=O)[C@H](Cc1ccccc1)NC(=O)[C@H](CCCNC(=N)N)NC(=O)[C@@H](N)CCC(N)=O)[C@@H](C)O)C(=O)N[C@@H](Cc1ccc(O)cc1)C(=O)N1CCC[C@H]1C(=O)N[C@H](C(=O)N[C@@H](CC(N)=O)C(=O)NCC(=O)N1CCC[C@H]1C(=O)O)C(C)(C)S`, 2.1 µM. Same read-out and setting: the same measure for `CC(C)C[C@H](NC(=O)CNC(=O)CN(C)C(=O)[C@H](Cc1ccccc1)NC(=O)[C@H](Cc1cnc[nH]1)NC(=O)CNC(=O)[C@@H](NC(=O)[C@@H](NC(=O)[C@H](Cc1ccccc1)NC(=O)[C@H](CCCN=C(N)N)NC(=O)[C@@H](N)CCC(N)=O)C(C)(C)S)[C@@H](C)O)C(=O)N[C@@H](Cc1ccc(O)cc1)C(=O)N1CCC[C@H]1C(=O)N[C@@H](CS)C(=O)N[C@@H](CC(N)=O)C(=O)NCC(=O)N1CCC[C@H]1C(=O)O`: 2 µM; for `CC(C)C[C@H](NC(=O)CNC(=O)CNC(=O)[C@H](Cc1ccccc1)NC(=O)[C@H](Cc1cnc[nH]1)NC(=O)CNC(=O)[C@@H](NC(=O)[C@H](NC(=O)[C@H](Cc1ccccc1)NC(=O)[C@H](CCCNC(=N)N)NC(=O)[C@@H](N)CCC(N)=O)C(C)(C)S)[C@@H](C)O)C(=O)N[C@@H](Cc1ccc(O)cc1)C(=O)N1CCC[C@@H]1C(=O)N[C@H](CS)C(=O)N[C@@H](CC(N)=O)C(=O)NCC(=O)N1CCC[C@H]1C(=O)O`: above 250 µM; for `CC(C)C[C@H](NC(=O)CNC(=O)CNC(=O)[C@H](Cc1ccccc1)NC(=O)[C@H](Cc1cnc[nH]1)NC(=O)CNC(=O)[C@@H](NC(=O)[C@H](CS)NC(=O)[C@H](Cc1ccccc1)NC(=O)[C@H](CCCNC(=N)N)NC(=O)[C@@H](N)CCC(N)=O)[C@@H](C)O)C(=O)N[C@@H](Cc1ccc(O)cc1)C(=O)N1CCC[C@H]1C(=O)N[C@@H](CS)C(=O)N[C@@H](CC(N)=O)C(N)=O`: 6.1 µM. The same measure, in the same setting: as for `CC(C)C[C@H](NC(=O)CNC(=O)CNC(=O)[C@H](Cc1ccccc1)N(C)C(=O)[C@H](Cc1cnc[nH]1)NC(=O)CNC(=O)[C@@H](NC(=O)[C@@H](NC(=O)[C@H](Cc1ccccc1)NC(=O)[C@H](CCCN=C(N)N)NC(=O)[C@@H](N)CCC(N)=O)C(C)(C)S)[C@@H](C)O)C(=O)N[C@@H](Cc1ccc(O)cc1)C(=O)N1CCC[C@H]1C(=O)N[C@@H](CS)C(=O)N[C@@H](CC(N)=O)C(=O)NCC(=O)N1CCC[C@H]1C(=O)O`, the figure is above 250 µM; as for `CC(C)C[C@H](NC(=O)CNC(=O)CNC(=O)[C@H](Cc1ccccc1)NC(=O)[C@H](Cc1cnc[nH]1)NC(=O)CNC(=O)[C@@H](NC(=O)[C@@H](NC(=O)[C@H](Cc1ccccc1)NC(=O)[C@H](CCCNC(=N)N)NC(=O)[C@@H](N)CCC(N)=O)C(C)(C)S)[C@@H](C)O)C(=O)N(C)[C@@H](Cc1ccc(O)cc1)C(=O)N1CCC[C@H]1C(=O)N[C@@H](CS)C(=O)N[C@@H](CC(N)=O)C(=O)NCC(=O)N1CCC[C@H]1C(=O)O`, 92 µM.

The next experiment concerns the target T1, IgG receptor FcRn large subunit p51. The experiment is described as follows: Inhibition of human IgG binding to soluble human FcRn by ELISA. The method in brief:
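Biotinylated soluble human FcRn immobilized on neutravidin plates, incubated with hIgG (3 nM, constant) and peptide at varying concentrations for 2 h at 37 °C. After washing, bound hIgG detected with peroxidase-conjugated hIgG-specific Fab fragments.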
On the technique in general: An ELISA detects its analyte on a solid surface through an enzyme-linked reagent.
With `CC(C)C[C@@H](C(=O)N[C@@H](Cc1ccc(O)cc1)C(=O)N1CCC[C@H]1C(=O)N[C@@H](CS)C(=O)O)N1CC[C@H](NC(=O)CNC(=O)[C@H](Cc2ccccc2)NC(=O)[C@H](Cc2cnc[nH]2)NC(=O)CNC(=O)[C@@H](NC(=O)[C@@H](NC(=O)[C@H](Cc2ccccc2)NC(=O)[C@@H](N)CCCNC(=N)N)C(C)(C)S)[C@@H](C)O)C1=O`, the IC50 is 19 µM. On the same count and under the same terms, the same measure for `CC(C)C[C@H](NC(=O)Cc1cccc(NC(=O)[C@H](Cc2ccccc2)NC(=O)[C@H](Cc2cnc[nH]2)NC(=O)CNC(=O)[C@@H](NC(=O)[C@@H](NC(=O)[C@H](Cc2ccccc2)NC(=O)[C@@H](N)CCCN=C(N)N)C(C)(C)S)[C@@H](C)O)c1)C(=O)N[C@@H](Cc1ccc(O)cc1)C(=O)N1CCC[C@H]1C(=O)N[C@@H](CS)C(=O)O`: 14 µM; for `CC(C)C[C@H](NC(=O)CNC(=O)CNC(=O)[C@H](Cc1ccccc1)NC(=O)[C@H](Cc1cnc[nH]1)NC(=O)CNC(=O)[C@@H](NC(=O)[C@H](CC(=O)O)NC(=O)[C@H](Cc1ccccc1)NC(=O)[C@H](CCCN=C(N)N)NC(=O)[C@@H](N)CCC(N)=O)[C@@H](C)O)C(=O)N[C@@H](Cc1ccc(O)cc1)C(=O)N1CCC[C@H]1C(=O)N[C@@H](CN)C(=O)N[C@@H](CC(N)=O)C(=O)NCC(=O)N1CCC[C@H]1C(=O)O`: 32 µM; for `CC(C)C[C@H](NC(=O)c1ccc(CNC(=O)[C@H](Cc2ccccc2)NC(=O)[C@H](Cc2cnc[nH]2)NC(=O)CNC(=O)[C@@H](NC(=O)[C@@H](NC(=O)[C@H](Cc2ccccc2)NC(=O)[C@@H](N)CCCNC(=N)N)C(C)(C)S)[C@@H](C)O)cc1)C(=O)N[C@@H](Cc1ccc(O)cc1)C(=O)N1CCC[C@H]1C(=O)N[C@@H](CS)C(=O)O`: above 125 µM. Same read-out and setting: the same measure for `CC(C)C[C@H](NC(=O)CNC(=O)CNC(=O)[C@H](Cc1ccccc1)NC(=O)[C@H](Cc1cnc[nH]1)NC(=O)CNC(=O)[C@@H](NC(=O)[C@H](CN)NC(=O)[C@H](Cc1ccccc1)NC(=O)[C@H](CCCNC(=N)N)NC(=O)[C@@H](N)CCC(N)=O)[C@@H](C)O)C(=O)N[C@@H](Cc1ccc(O)cc1)C(=O)N1CCC[C@H]1C(=O)N[C@@H](CC(=O)O)C(=O)N[C@@H](CC(N)=O)C(=O)NCC(=O)N1CCC[C@H]1C(=O)O`: 120 µM. `CC(C)C[C@H](NC(=O)CNC(=O)CNC(=O)[C@H](Cc1ccccc1)NC(=O)[C@H](Cc1cnc[nH]1)NC(=O)CNC(=O)[C@@H](NC(=O)[C@H](CCCN)NC(=O)[C@H](Cc1ccccc1)NC(=O)[C@H](CCCNC(=N)N)NC(=O)[C@@H](N)CCC(N)=O)[C@@H](C)O)C(=O)N[C@@H](Cc1ccc(O)cc1)C(=O)N1CCC[C@H]1C(=O)N[C@@H](CCC(=O)O)C(=O)N[C@@H](CC(N)=O)C(=O)NCC(=O)N1CCC[C@H]1C(=O)O` had an IC50 of 30 µM.

As to `CC(C)C[C@H](NC(=O)Cc1ccc(NC(=O)[C@H](Cc2ccccc2)NC(=O)[C@H](Cc2cnc[nH]2)NC(=O)CNC(=O)[C@@H](NC(=O)[C@@H](NC(=O)[C@H](Cc2ccccc2)NC(=O)[C@@H](N)CCCN=C(N)N)C(C)(C)S)[C@@H](C)O)cc1)C(=O)N[C@@H](Cc1ccc(O)cc1)C(=O)N1CCC[C@H]1C(=O)N[C@@H](CS)C(=O)O`, the IC50 is above 125 µM. The same measure, in the same setting: as for `CC(C)C[C@H](NC(=O)CNC(=O)CNC(=O)[C@H](Cc1ccccc1)NC(=O)[C@H](Cc1cnc[nH]1)NC(=O)CNC(=O)[C@@H](NC(=O)[C@H](CCCN)NC(=O)[C@H](Cc1ccccc1)NC(=O)[C@H](CCCNC(=N)N)NC(=O)[C@@H](N)CCC(N)=O)[C@@H](C)O)C(=O)N[C@@H](Cc1ccc(O)cc1)C(=O)N1CCC[C@H]1C(=O)N[C@@H](CC(=O)O)C(=O)N[C@@H](CC(N)=O)C(=O)NCC(=O)N1CCC[C@H]1C(=O)O`, the figure is 120 µM; as for `CC(C)C[C@H](NC(=O)[C@H]1CSC2C[C@@H](NC(=O)[C@H](Cc3ccccc3)NC(=O)[C@H](Cc3cnc[nH]3)NC(=O)CNC(=O)[C@@H](NC(=O)[C@H](NC(=O)[C@H](Cc3ccccc3)NC(=O)[C@@H](N)CCCNC(=N)N)C(C)(C)S)[C@@H](C)O)C(=O)N21)C(=O)N[C@@H](Cc1ccc(O)cc1)C(=O)N1CCC[C@H]1C(=O)N[C@@H](CS)C(=O)O` (stereo partly specified), 23 µM. Same read-out and setting: the same measure for `CC(C)C[C@H](NC(=O)c1cccc(CNC(=O)[C@H](Cc2ccccc2)NC(=O)[C@H](Cc2cnc[nH]2)NC(=O)CNC(=O)[C@@H](NC(=O)[C@@H](NC(=O)[C@H](Cc2ccccc2)NC(=O)[C@@H](N)CCCN=C(N)N)C(C)(C)S)[C@@H](C)O)c1)C(=O)N[C@@H](Cc1ccc(O)cc1)C(=O)N1CCC[C@H]1C(=O)N[C@@H](CS)C(=O)O`: 57 µM; for `CC(C)C[C@H](NC(=O)[C@H]1CS[C@@H]2CC[C@@H](NC(=O)[C@H](Cc3ccccc3)NC(=O)[C@H](Cc3cnc[nH]3)NC(=O)CNC(=O)[C@@H](NC(=O)[C@H](NC(=O)[C@H](Cc3ccccc3)NC(=O)[C@@H](N)CCCN=C(N)N)C(C)(C)S)[C@@H](C)O)C(=O)N12)C(=O)N[C@@H](Cc1ccc(O)cc1)C(=O)N1CCC[C@H]1C(=O)N[C@@H](CS)C(=O)O`: 2.2 µM; for `CC(C)C[C@H](NC(=O)CNC(=O)CNC(=O)[C@H](Cc1ccccc1)NC(=O)[C@H](Cc1cnc[nH]1)NC(=O)CNC(=O)[C@@H](NC(=O)[C@H](CCCCN)NC(=O)[C@H](Cc1ccccc1)NC(=O)[C@H](CCCNC(=N)N)NC(=O)[C@@H](N)CCC(N)=O)[C@@H](C)O)C(=O)N[C@@H](Cc1ccc(O)cc1)C(=O)N1CCC[C@H]1C(=O)N[C@@H](CC(=O)O)C(=O)N[C@@H](CC(N)=O)C(=O)NCC(=O)N1CCC[C@H]1C(=O)O`: 60 µM.

As for `CC(C)C[C@H](NC(=O)CNC(=O)CNC(=O)[C@H](Cc1ccccc1)NC(=O)[C@H](Cc1cnc[nH]1)NC(=O)CNC(=O)[C@@H](NC(=O)[C@H](CN)NC(=O)[C@H](Cc1ccccc1)NC(=O)[C@H](CCCN=C(N)N)NC(=O)[C@@H](N)CCC(N)=O)[C@@H](C)O)C(=O)N[C@@H](Cc1ccc(O)cc1)C(=O)N1CCC[C@H]1C(=O)N[C@@H](CCC(=O)O)C(=O)N[C@@H](CC(N)=O)C(=O)NCC(=O)N1CCC[C@H]1C(=O)O` (H-QRF[Dap]TGHFGGLYPENGP-OH), the IC50 was above 125 µM.
